For assay [1], the target named is T1, Sphingosine 1-phosphate receptor 1 (Homo sapiens, UniProt P21453). The assay is described as follows: Displacement of [33P]sphingosine-1-phosphate from human S1P1 receptor.
Assay [2] addresses T2, Sphingosine 1-phosphate receptor 3 (Homo sapiens, UniProt Q99500). The assay is described as follows: Displacement of [33P]sphingosine-1-phosphate from human S1P3 receptor.
The species entered for assay [3] is Homo sapiens. The assay is described as follows: Ratio of IC50 for human S1P3 receptor to IC50 for human S1P1 receptor.
Assay [4] has as its system Mus musculus. Description: Immunomodulatory activity in C57BL/6 mouse assessed as lymphopenia at 10 mg/kg, po after 6 hrs by complete blood count analysis. The class given is functional. The method in brief: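 The amino-alcohol (unphosphorylated) form was given orally to mice, in single doses from 0.3 to 10 mg/kg, with the main screen at 10 mg/kg. Circulating lymphocytes were counted 6 h post-dose. Lymphopenia was expressed as the percent decrease in circulating lymphocytes relative to a time-matched vehicle control group.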

The target in assay [5] is T2, Sphingosine 1-phosphate receptor 3. Description: Agonist activity at human S1P3 receptor assessed as stimulation of [35S]GTPgammaS binding. The class given is functional.
The species named for assay [6] is Homo sapiens. The assay is described as follows: Ratio of EC50 for human S1P3 receptor to EC50 for human S1P1 receptor.
Assay [7] deals with T3, Sphingosine 1-phosphate receptor 4 (Homo sapiens, UniProt O95977).
T3 sequence (O95977 whole entry): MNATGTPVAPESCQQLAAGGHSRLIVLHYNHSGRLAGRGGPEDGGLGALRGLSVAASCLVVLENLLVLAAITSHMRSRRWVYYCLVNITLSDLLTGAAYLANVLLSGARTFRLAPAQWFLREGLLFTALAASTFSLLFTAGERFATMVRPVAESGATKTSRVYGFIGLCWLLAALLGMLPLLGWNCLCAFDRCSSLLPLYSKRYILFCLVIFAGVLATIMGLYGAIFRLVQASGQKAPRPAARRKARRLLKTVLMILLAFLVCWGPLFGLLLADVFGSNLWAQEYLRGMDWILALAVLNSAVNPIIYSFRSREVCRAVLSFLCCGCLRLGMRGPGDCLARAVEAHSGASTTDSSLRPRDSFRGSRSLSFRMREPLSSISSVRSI
Description: Displacement of [33P]sphingosine-1-phosphate from human S1P4 receptor.

Assay [8] concerns the target Sphingosine 1-phosphate receptor 5 (Homo sapiens, UniProt Q9H228). Description: Displacement of [33P]sphingosine-1-phosphate from human S1P5 receptor.
The target of assay [9] is T1, Sphingosine 1-phosphate receptor 1. Description: Agonist activity at human S1P1 receptor assessed as stimulation of [35S]GTPgammaS binding. The format is functional. (GTPγS is a poorly hydrolysed GTP analogue; its binding reports G protein activation.)

Activity calls are given as the source filed them. The calls are words filed in the database; no cut-off is given here.

T1 sequence (P21453 whole entry): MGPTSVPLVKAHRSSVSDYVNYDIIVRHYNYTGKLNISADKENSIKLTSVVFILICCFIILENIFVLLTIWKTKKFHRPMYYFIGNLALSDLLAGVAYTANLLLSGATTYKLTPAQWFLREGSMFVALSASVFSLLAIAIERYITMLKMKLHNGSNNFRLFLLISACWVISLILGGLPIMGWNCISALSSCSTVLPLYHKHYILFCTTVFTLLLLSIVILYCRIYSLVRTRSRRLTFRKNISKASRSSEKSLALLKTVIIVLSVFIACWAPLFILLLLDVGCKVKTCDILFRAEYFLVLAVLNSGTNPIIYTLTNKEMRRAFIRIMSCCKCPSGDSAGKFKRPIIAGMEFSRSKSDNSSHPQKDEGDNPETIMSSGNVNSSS
T2 sequence (Q99500 whole entry): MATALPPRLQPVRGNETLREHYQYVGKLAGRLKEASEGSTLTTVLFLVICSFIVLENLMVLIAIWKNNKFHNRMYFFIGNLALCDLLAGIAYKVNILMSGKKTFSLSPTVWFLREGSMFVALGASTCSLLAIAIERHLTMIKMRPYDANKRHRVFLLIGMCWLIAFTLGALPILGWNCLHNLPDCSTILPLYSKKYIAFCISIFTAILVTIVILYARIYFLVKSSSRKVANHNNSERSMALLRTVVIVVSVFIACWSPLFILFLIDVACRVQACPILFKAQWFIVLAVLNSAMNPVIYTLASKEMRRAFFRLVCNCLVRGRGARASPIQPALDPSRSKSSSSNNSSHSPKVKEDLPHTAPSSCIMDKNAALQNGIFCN
Sequence of Sphingosine 1-phosphate receptor 5 (Q9H228 whole entry): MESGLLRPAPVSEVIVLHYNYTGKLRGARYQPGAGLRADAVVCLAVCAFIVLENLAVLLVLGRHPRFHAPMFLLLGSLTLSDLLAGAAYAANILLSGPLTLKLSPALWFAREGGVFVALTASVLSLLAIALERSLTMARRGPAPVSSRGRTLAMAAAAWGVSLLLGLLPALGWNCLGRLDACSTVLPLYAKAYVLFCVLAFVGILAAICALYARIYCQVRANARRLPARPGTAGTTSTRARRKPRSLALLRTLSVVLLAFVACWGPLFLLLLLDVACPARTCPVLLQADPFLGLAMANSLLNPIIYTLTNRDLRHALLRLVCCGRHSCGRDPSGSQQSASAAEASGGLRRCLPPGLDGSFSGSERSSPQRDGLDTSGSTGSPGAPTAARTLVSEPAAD

A word on the IC50: it is the concentration that gives 50% inhibition. As to `C[C@](N)(COP(=O)(O)O)C(=O)Nc1ccc(OCCc2ccc(-c3ccccc3Cl)cc2)cc1`, the values for the IC50 in assay [1] and in [2] were 0.84 nM and 160 nM, respectively. Besides, the Ratio IC50 in [3] was 190.

`C[C@](N)(COP(=O)(O)O)C(=O)Nc1ccc(OCCc2ccc(-c3cccs3)cc2)cc1`: the 50% inhibitory concentration (IC50) in assay [1] amounted to 21 nM; in assay [2], 3750 nM. Also, the Ratio IC50 in [3] was 178. As for `CCOc1cccc(Oc2ccc(NC(=O)[C@@](C)(N)CO)cc2)c1`, the outcome in assay [4] was inactive. Still for that read-out and setting: the value for `C[C@](N)(CO)C(=O)Nc1ccc(OCCc2ccc(-c3ccc(Cl)cc3)cc2)cc1` was “inactive”. On to `C[C@](N)(COP(=O)(O)O)C(=O)Nc1ccc(OCCc2cccc(-c3ccccc3)c2)cc1`, for which the IC50 in assay [1] is 2000 nM; in [2], 10000 nM. In addition, the Ratio IC50 in [3] is 5. The corresponding values for `Cc1ccccc1-c1ccc(CCOc2ccc(NC(=O)[C@@](C)(N)COP(=O)(O)O)cc2)cc1` are 0.78 nM, 50 nM and 64. As to `CCc1ccc(-c2ccc(NC(=O)[C@@](C)(N)CO)cc2)cc1`, the Activity in [4] was 29%. Still for that read-out and setting: the entry for `CCCCOc1ccc(Oc2ccc(NC(=O)[C@@](C)(N)CO)cc2)cc1` is “inactive”. The same measure, in the same setting: the value for `CCCOc1cccc(-c2ccc(NC(=O)[C@@](C)(N)CO)cc2)c1` was 20%. On the same count and under the same terms, the value for `C[C@](N)(CO)C(=O)Nc1ccc(OCCCCc2ccccc2)cc1` was 85%; that for `C[C@](N)(CO)C(=O)Nc1ccc(OCCc2cccc3ccccc23)cc1` was “inactive”. For the compound `CCCCc1ccc(-c2ccc(NC(=O)[C@@](C)(N)CO)cc2)cc1`, the outcome in assay [4] was inactive. Still for that read-out and setting: the value for `CCc1ccc(-c2ccc(CCOc3ccc(NC(=O)[C@@](C)(N)CO)cc3)cc2)cc1` was “inactive”. Take `C[C@](N)(COP(=O)(O)O)C(=O)Nc1ccc(OCCc2cccc3ccccc23)cc1`: the IC50 in assay [1] turned out to be 220 nM; in assay [2] it was 2500 nM. Further, the Ratio IC50 in assay [3] was 11. As to `C[C@](N)(CO)C(=O)Nc1ccc(OCCCCC2CCCCC2)cc1`, the Activity in [4] amounted to 74%. The same measure, in the same setting: the value for `C[C@](N)(CO)C(=O)Nc1ccc(OCCc2ccc(-c3cccs3)cc2)cc1` was 78%.

As for `C[C@](N)(CO)C(=O)Nc1ccc(Oc2cccc(OCc3ccccc3)c2)cc1`, in assay [4], the Activity is 10%. As a reminder, the EC50 is the concentration needed to bring the measured effect to its halfway point. Take `C[C@](N)(COP(=O)(O)O)C(=O)Nc1ccc(OCCCCc2ccccc2)cc1`: the EC50 in assay [5] is over 3000 nM; in assay [9], 44.1 nM. Further, the Ratio EC50 in [6] is over 68. Moreover, the IC50 in [1] is 2.1 nM; in assay [7], 10.3 nM; in assay [2] it was 100 nM; in assay [8], 43.6 nM. Further, the Ratio IC50 in assay [3] worked out at 48.

For the compound `CCOc1ccc(-c2ccc(CCOc3ccc(NC(=O)[C@@](C)(N)CO)cc3)cc2)cc1`, the Activity in [4] was determined as 10%. In the case of `C[C@](N)(CO)C(=O)Nc1ccc(OCCc2ccc(Cl)c(Cl)c2)cc1`, the Activity in assay [4] worked out at 10%. The same measure, in the same setting: the value for `COc1cccc(Oc2ccc(NC(=O)[C@@](C)(N)CO)cc2)c1` was “inactive”; that for `C[C@](N)(CO)C(=O)Nc1ccc(-c2ccccc2)cc1` was “inactive”. Regarding `C[C@](N)(COP(=O)(O)O)C(=O)Nc1ccc(OCCCCc2cccs2)cc1`, the IC50 turned out to be 30 nM in [1] and 120 nM in assay [2]. The Ratio IC50 in assay [3] came to 4. With `C[C@](N)(CO)C(=O)Nc1ccc(OCCc2ccc(-c3ccccc3Cl)cc2)cc1`, the Activity in assay [4] was found to be 75%. The same measure, in the same setting: the value for `C[C@](N)(CO)C(=O)Nc1ccc(OCCc2ccc(-c3cccc(C(F)(F)F)c3)cc2)cc1` was 51%; that for `C[C@](N)(CO)C(=O)Nc1ccc(OCCc2ccc(-c3ccccc3C#N)cc2)cc1` was 78%. `COc1cccc(-c2ccc(NC(=O)[C@@](C)(N)CO)cc2)c1`: the Activity in assay [4] was found to be 34%.

Regarding `CC(C)c1ccc(-c2ccc(CCOc3ccc(NC(=O)[C@@](C)(N)CO)cc3)cc2)cc1`, the outcome in assay [4] was inactive.

As for `C[C@](N)(CO)C(=O)Nc1ccc(OCCc2ccc(-c3ccncc3)cc2)cc1`, the Activity in assay [4] is recorded as 78%. Same read-out and setting: the value for `C[C@](N)(CO)C(=O)Nc1ccc(Oc2ccc(Cl)cc2)cc1` was “inactive”.

Turning to `CC(C)c1cccc(Oc2ccc(NC(=O)[C@@](C)(N)CO)cc2)c1`, in assay [4], the result was inactive.

Turning to `C[C@](N)(CO)C(=O)Nc1ccc(-c2ccc3c(c2)OCO3)cc1`, in [4], the Activity came to 40%.

As for `C[C@](N)(CO)C(=O)Nc1ccc(Oc2cccc(C(F)(F)F)c2)cc1`, the outcome in [4] was inactive. Still for that read-out and setting: the figure for `C[C@](N)(CO)C(=O)Nc1ccc(OCCc2ccc(-c3cccnc3)cc2)cc1` is 60%.

With `Cc1noc(C)c1-c1ccc(CCOc2ccc(NC(=O)[C@@](C)(N)CO)cc2)cc1`, the Activity in [4] was 62%. The same measure, in the same setting: the entry for `CCOc1ccc(CCOc2ccc(NC(=O)[C@@](C)(N)CO)cc2)cc1` is “inactive”.

As for `C[C@](N)(CO)C(=O)Nc1ccc(OCCc2cccc(C(F)(F)F)c2)cc1`, the result in assay [4] was inactive.

On to `C[C@](N)(COP(=O)(O)O)C(=O)Nc1ccc(OCCCc2ccc(-c3ccccc3)cc2)cc1`, for which the results for the EC50 in assay [5] and in assay [9] were 63.3 nM and 2.9 nM, respectively. Also, the Ratio EC50 in [6] turned out to be 21.8. For the same compound, the IC50 in assay [1] worked out at 0.9 nM; in [7], 5.24 nM; in assay [2], 27.1 nM; in assay [8] it was 70.4 nM. In assay [4], the Activity is 61%. In the case of `CCCCc1ccc(Oc2ccc(NC(=O)[C@@](C)(N)CO)cc2)cc1`, the Activity in [4] is 10%. The same measure, in the same setting: the value for `C[C@](N)(CO)C(=O)Nc1ccc(OCCc2ccc(Cl)cc2)cc1` was “inactive”; that for `CC(C)Oc1cccc(Oc2ccc(NC(=O)[C@@](C)(N)CO)cc2)c1` was “inactive”; that for `C[C@](N)(CO)C(=O)Nc1ccc(Oc2ccc(F)cc2)cc1` was “inactive”. Turning to `CC(C)c1cccc(-c2ccc(NC(=O)[C@@](C)(N)CO)cc2)c1`, in assay [4], the Activity came out at 22%.

As for `C[C@](N)(COP(=O)(O)O)C(=O)Nc1ccc(OCCc2ccc(-c3ccccc3C#N)cc2)cc1`, the IC50 is 12 nM in assay [1] and 1040 nM in assay [2]. Besides, the Ratio IC50 in assay [3] was determined as 87. For `C[C@](N)(CO)C(=O)Nc1ccc(OCCc2ccc(-c3ccccc3)cc2)cc1`, in [4], the Activity stood at 81%.

Turning to `CCCCOc1ccc(-c2ccc(NC(=O)[C@@](C)(N)CO)cc2)cc1`, the outcome in assay [4] was inactive. Still for that read-out and setting: the value for `CCCCOc1cccc(-c2ccc(NC(=O)[C@@](C)(N)CO)cc2)c1` was 16%. Same read-out and setting: the entry for `C[C@](N)(CO)C(=O)Nc1ccc(OCCc2cccc(-c3ccccc3)c2)cc1` is “inactive”. On to `CC(C)Oc1cccc(-c2ccc(NC(=O)[C@@](C)(N)CO)cc2)c1`, for which the Activity in assay [4] came to 23%. `CCCCOc1cccc(Oc2ccc(NC(=O)[C@@](C)(N)CO)cc2)c1`: the outcome in assay [4] was inactive. On the same count and under the same terms, the entry for `C[C@](N)(CO)C(=O)Nc1ccc(Oc2ccccc2)cc1` is “inactive”; for `COc1ccc(-c2ccc(NC(=O)[C@@](C)(N)CO)cc2)cc1` it is “inactive”; for `Cc1ccc(-c2ccc(NC(=O)[C@@](C)(N)CO)cc2)cc1` it is 18%. The same measure, in the same setting: the value for `CCc1ccc(Oc2ccc(NC(=O)[C@@](C)(N)CO)cc2)cc1` was “inactive”.

For the compound `C[C@](N)(CO)C(=O)Nc1ccc(OCCCCCc2ccccc2)cc1`, the Activity in assay [4] is listed as 64%. The same measure, in the same setting: the value for `CCCOc1cccc(Oc2ccc(NC(=O)[C@@](C)(N)CO)cc2)c1` was 33%; that for `C[C@](N)(CO)C(=O)Nc1ccc(Oc2ccc(-c3ccccc3)cc2)cc1` was 81%; that for `COc1ccc(CCCCOc2ccc(NC(=O)[C@@](C)(N)CO)cc2)cc1` was 60%.

Consider `C[C@](N)(CO)C(=O)Nc1ccc(-c2cccc(OCc3ccccc3)c2)cc1`, for which, in assay [4], the Activity was determined as 31%. Still for that read-out and setting: the entry for `C[C@](N)(CO)C(=O)Nc1ccc(OCCc2ccc(C(F)(F)F)cc2)cc1` is “inactive”; for `Cc1ccccc1-c1ccc(CCOc2ccc(NC(=O)[C@@](C)(N)CO)cc2)cc1` it is 79%. Regarding `CCOc1cccc(-c2ccc(NC(=O)[C@@](C)(N)CO)cc2)c1`, in [4], the Activity is recorded as 15%. `COc1ccc(CCOc2ccc(NC(=O)[C@@](C)(N)CO)cc2)cc1`: the result in assay [4] was inactive. Consider `COc1ccc(CCCCOc2ccc(NC(=O)[C@@](C)(N)COP(=O)(O)O)cc2)cc1`, for which the values for the IC50 in assay [1] and in assay [2] were 4.75 nM and 100 nM, respectively. In addition, the Ratio IC50 in [3] was 21. `C[C@](N)(CO)C(=O)Nc1ccc(OCCc2ccc(-c3ccoc3)cc2)cc1`: the Activity in assay [4] was 68%.

For `C[C@](N)(CO)C(=O)Nc1ccc(OCCCCc2cccs2)cc1`, the Activity in assay [4] came to 66%.

The record behind these values is ChEMBL document CHEMBL1138585, “Synthesis and evaluation of arylalkoxy- and biarylalkoxy-phenylamide and phenylimidazoles as potent and selective sphingosine-1-phosphate receptor subtype-1 agonists” (Bioorg Med Chem Lett, 2009).
